Laboratory results taken from ChEMBL document CHEMBL1123812, “Pyrroloisoquinoline antidepressants. 2. In-depth exploration of structure-activity relationships” (J Med Chem, 1987).
Calls of active or inactive are those of the source.

Columns and labels:
[1] = biological target: T1, Adrenergic receptor alpha-1 (Rattus norvegicus, UniProt P15823+P23944+P43140); assay: Binding affinity towards alpha-1 adrenergic receptor; type: protein assay
T1 sequence (P15823 whole entry): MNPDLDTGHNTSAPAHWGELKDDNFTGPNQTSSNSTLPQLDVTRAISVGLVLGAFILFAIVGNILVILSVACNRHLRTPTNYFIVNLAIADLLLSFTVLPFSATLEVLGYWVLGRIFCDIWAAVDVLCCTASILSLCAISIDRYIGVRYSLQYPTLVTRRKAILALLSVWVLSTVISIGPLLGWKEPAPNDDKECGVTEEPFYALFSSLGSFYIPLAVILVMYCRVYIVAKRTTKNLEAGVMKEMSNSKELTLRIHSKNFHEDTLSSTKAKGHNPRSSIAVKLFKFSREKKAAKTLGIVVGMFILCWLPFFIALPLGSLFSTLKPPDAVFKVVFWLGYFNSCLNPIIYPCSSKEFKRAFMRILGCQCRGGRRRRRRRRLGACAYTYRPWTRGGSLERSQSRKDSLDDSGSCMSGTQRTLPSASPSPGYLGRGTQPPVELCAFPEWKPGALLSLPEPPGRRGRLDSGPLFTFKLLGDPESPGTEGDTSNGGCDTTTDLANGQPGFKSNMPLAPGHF
T1 sequence (P23944 whole entry): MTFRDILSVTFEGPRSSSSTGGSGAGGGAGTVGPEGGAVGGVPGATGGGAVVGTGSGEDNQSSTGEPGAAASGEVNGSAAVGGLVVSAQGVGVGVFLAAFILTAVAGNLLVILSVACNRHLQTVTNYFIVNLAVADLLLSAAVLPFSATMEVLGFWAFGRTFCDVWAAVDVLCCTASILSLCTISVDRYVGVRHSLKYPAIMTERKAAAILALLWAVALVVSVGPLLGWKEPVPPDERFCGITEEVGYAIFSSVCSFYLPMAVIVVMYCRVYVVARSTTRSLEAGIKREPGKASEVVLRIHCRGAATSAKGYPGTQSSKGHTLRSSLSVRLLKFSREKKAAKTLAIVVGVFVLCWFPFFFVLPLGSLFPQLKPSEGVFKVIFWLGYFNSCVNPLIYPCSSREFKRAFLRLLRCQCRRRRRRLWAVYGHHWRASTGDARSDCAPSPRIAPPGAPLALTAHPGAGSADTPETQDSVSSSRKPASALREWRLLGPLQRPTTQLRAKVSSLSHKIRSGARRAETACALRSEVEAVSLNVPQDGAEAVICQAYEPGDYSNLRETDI
T1 sequence (P43140 whole entry): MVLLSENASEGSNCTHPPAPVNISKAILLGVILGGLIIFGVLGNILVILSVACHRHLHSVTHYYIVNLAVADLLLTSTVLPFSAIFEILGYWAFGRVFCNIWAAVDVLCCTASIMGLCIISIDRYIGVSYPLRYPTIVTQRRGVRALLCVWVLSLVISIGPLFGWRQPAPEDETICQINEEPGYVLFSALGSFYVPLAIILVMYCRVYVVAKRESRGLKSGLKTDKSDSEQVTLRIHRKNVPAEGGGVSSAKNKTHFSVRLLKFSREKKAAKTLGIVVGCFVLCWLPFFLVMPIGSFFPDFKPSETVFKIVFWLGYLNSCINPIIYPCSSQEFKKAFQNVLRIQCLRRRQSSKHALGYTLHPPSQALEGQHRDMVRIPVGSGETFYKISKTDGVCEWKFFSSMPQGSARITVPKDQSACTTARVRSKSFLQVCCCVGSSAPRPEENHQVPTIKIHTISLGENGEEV

[2] = biological target: Sodium-dependent dopamine transporter (Rattus norvegicus, UniProt P23977); assay: Inhibition of the uptake of tritiated dopamine (DA) in rat synaptosomes; type: subcellular, Brain
D(2) dopamine receptor = D(2) dopamine receptor (Rattus norvegicus, UniProt P61169); assay: Binding affinity towards Dopamine receptor D2
[3] = biological target: Serotonin 2 (5-HT2) receptor (Rattus norvegicus, UniProt P30994+P08909+P14842); assay: Binding affinity towards 5-hydroxytryptamine 2 receptor; type: protein assay
Mus musculus [4] = organism: Mus musculus; assay: Antagonism of tetrabenazine (TBZ)-induced depression measured in mice by motor activity; type: functional; settings: Mus musculus; read-out: ED50
Summary of the method: (§1)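 Nonfasted male Swiss Webster mice, 18–24 g, ten per dose level and in saline controls. Test compound given ip 30 min before tetrabenazine 32 mg/kg ip; dose expressed as free base. Motor activity and ptosis scored. Control response ≤90% corrected by Abbott's formula.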

Mus musculus [5] = organism: Mus musculus; assay: Antagonism of tetrabenazine (TBZ)-induced depression in mice measured for ptosis; type: functional; settings: Mus musculus; read-out: ED50; summary of the method: as §1
[6] = biological target: Norepinephrine transporter (Rattus norvegicus, UniProt Q9WTR4); assay: Inhibition of uptake of tritiated norepinephrine (NE) in rat synaptosomes; type: subcellular, Brain
Mus musculus [7] = assay: Ability to antagonise intraperitoneal dose; inactive (<10% antagonism) at 30 mg/kg is represented as I-30.; type: functional, organism-based; parameters: dose 30 mg/kg; summary of the method: as §1
Mus musculus [8] = organism: Mus musculus; assay: Gross behavioral effects ascertained in mice; C indicates overt convulsant; type: functional, organism-based
Summary of the method: (§2)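 Male Swiss Webster mice, 18–24 g, three per dose, given ip doses of 1, 3, 10, 30, 100 and 300 mg/kg. Observed for gross behavior and held for 4 days. Scored as weak (W), stimulant (S), depressant (D) or convulsant (C).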

[9] = biological target: Norepinephrine transporter (Rattus norvegicus) (UniProt Q9WTR4); assay: Ability to inhibit the uptake of [3H]norepinephrine (NE) 0.1 uM concentration at rat brain synaptosomes; type: functional, subcellular
Summary of the method: (§3)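 Male Wistar rat brain synaptosomes (P2 fraction): hypothalamus for NE, striatum for DA, cerebral cortex for 5-HT. Buffer is Tris- or HEPES-buffered salt medium with glucose, ascorbate and nialamide, pH 7.4 at 37 °C. Preincubated 10 min at 37 °C with compound. Uptake started with [3H]NE 100–300 nM, [3H]DA 50–300 nM or [3H]5-HT 100–200 nM, incubated 3 min (DA) or 6–10 min (NE, 5-HT). Blanks held on ice. Filtered, counted by scintillation.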

Mus musculus [10] = assay: Ability to antagonise intraperitoneal dose; inactive (<10% antagonism) at 30 mgjkg is represented as I-30.; type: functional, organism-based; summary of the method: as §1
Rattus norvegicus = organism: Rattus norvegicus; assay: Ability to inhibit the uptake of tritiated dopamine (DA) 1 uM concentration; type: functional
Summary of the method: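 Rat brain synaptosomal [3H]dopamine uptake: striatal P2 fraction, test compound at 1.00 μM. Preincubated at 37 °C, then 50–300 nM [3H]DA for 3 min. Blanks on ice. Filtration and scintillation counting; percent inhibition of control uptake.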

[11] = biological target: Sodium-dependent serotonin transporter (Rattus norvegicus) (UniProt P31652); assay: Ability to inhibit the uptake of [3H]- serotonin(5-HT) 0.1 uM concentration at rat brain synaptosomes; type: functional, subcellular; summary of the method: as §3
Mus musculus [12] = organism: Mus musculus; assay: Gross behavioral effects ascertained in mice; D indicates significant depressant properties.; type: functional, organism-based
Summary of the method: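 Male Swiss Webster albino mice, 18–24 g, three per dose, given ip 1, 3, 10, 30, 100 and 300 mg/kg. Gross behaviour observed and held 4 days. Estimated LD50 range from lethality count on day 4. Scored as weak stimulant/depressant, significant stimulant, significant depressant or overt convulsant.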

[13] = biological target: Sodium-dependent serotonin transporter (Rattus norvegicus) (UniProt P31652); assay: Inhibition of tritiated serotonin(5-HT) uptake at 0.1 uM concentration; type: functional; summary of the method: as §3
[14] = biological target: D(2) dopamine receptor (Rattus norvegicus) (UniProt P61169); assay: Binding affinity towards dopamine receptor D2 at 1.0 uM concentration
Summary of the method: (§4)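 Rat brain crude synaptic membranes in 20 mM NaHEPES pH 7.5. Ligands: α1 cortex […] 0.4 nM, nonspecific with (-)-NE 100 μM, 30 min at 25 °C. […] D2 striatum [3H]spiperone 0.05 nM with (+)-butaclamol 1 μM, 45 min at 37 °C. S1 cortex [3H]5-HT 1 nM plus glutathione and MgCl2, with 5-HT 10 μM, 20 min at 37 °C. […] Samples filtered on GF/B and counted.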

[15] = biological target: D(1A) dopamine receptor (Rattus norvegicus) (UniProt P18901); assay: Binding affinity towards Dopamine receptor D1 at 1.0 uM concentration; summary of the method: as §4
[16] = biological target: Serotonin 1 (5-HT1) receptor (Rattus norvegicus) (UniProt P28564+P30940+P19327+P28565); assay: Binding affinity towards serotonin S1 receptor at 1.0 uM; type: protein assay; summary of the method: as §4
[17] = biological target: Adrenergic receptor alpha-1 (Rattus norvegicus) (UniProt P15823+P23944+P43140); assay: Binding affinity towards alpha-1 adrenergic receptor at 1.0 uM concentration; type: protein assay; summary of the method: as §4
D(1A) dopamine receptor = D(1A) dopamine receptor (Rattus norvegicus, UniProt P18901); assay: Binding affinity towards Dopamine receptor D1
Mus musculus [18] = organism: Mus musculus; assay: Gross behavioral effects ascertained in mice; S indicates significant stimulant properties.; type: functional, organism-based; summary of the method: as §2
[19] = biological target: Adrenergic receptor alpha-2 (Rattus norvegicus) (UniProt P22086+P19328+P22909); assay: Binding affinity towards alpha-2 adrenergic receptor at 1.0 uM concentration; type: protein assay
[20] = biological target: Muscarinic acetylcholine receptor (Rattus norvegicus) (UniProt P08482+P08483+P08485+P08911+P10980); assay: Binding affinity towards Muscarinic acetylcholine receptor at 1.0 uM concentration; type: protein assay
Mus musculus [21] = organism: Mus musculus; assay: Gross behavioral effects ascertained in mice; W indicates weak stimulant or depressant activity of little significance.; type: functional, organism-based; summary of the method: as §2
[22] = biological target: Serotonin 1 (5-HT1) receptor (Rattus norvegicus, UniProt P28564+P30940+P19327+P28565); assay: Binding affinity towards serotonin S1 receptor; type: protein assay; summary of the method: as §4

Sequence of Sodium-dependent dopamine transporter (P23977 whole entry): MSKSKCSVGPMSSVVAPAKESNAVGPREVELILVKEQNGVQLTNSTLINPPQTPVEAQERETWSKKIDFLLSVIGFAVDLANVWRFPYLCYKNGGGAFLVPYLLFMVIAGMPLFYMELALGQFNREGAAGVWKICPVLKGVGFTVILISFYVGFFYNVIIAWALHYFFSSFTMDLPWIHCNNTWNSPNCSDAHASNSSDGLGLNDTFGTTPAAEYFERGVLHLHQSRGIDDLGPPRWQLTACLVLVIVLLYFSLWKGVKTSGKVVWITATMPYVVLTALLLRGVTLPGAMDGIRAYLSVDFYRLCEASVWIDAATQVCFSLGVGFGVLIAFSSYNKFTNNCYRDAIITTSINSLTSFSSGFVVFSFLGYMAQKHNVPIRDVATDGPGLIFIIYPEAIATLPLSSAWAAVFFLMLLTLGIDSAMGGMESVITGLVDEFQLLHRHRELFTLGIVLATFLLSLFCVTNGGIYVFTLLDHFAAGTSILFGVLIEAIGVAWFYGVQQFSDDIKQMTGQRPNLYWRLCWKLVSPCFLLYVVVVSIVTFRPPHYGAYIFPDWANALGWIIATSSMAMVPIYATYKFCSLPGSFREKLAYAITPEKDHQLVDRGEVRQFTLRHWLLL
Sequence of Norepinephrine transporter (Q9WTR4 whole entry): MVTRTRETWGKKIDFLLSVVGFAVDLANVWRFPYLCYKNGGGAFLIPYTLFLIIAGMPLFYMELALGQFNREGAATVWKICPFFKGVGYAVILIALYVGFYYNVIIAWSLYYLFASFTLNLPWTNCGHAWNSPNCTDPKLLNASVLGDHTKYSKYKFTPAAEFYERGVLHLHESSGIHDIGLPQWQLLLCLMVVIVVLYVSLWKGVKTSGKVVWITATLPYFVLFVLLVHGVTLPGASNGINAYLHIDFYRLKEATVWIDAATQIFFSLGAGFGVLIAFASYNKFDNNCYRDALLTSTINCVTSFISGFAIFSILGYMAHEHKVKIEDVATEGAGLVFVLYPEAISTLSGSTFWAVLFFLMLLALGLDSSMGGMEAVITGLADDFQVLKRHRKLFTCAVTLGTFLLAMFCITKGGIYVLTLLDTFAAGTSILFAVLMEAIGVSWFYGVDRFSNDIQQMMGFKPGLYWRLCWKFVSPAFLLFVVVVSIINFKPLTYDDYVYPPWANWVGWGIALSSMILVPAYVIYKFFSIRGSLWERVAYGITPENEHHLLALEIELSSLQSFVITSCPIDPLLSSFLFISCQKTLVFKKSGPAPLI
Sequence of Sodium-dependent serotonin transporter (Rattus norvegicus) (P31652 whole entry): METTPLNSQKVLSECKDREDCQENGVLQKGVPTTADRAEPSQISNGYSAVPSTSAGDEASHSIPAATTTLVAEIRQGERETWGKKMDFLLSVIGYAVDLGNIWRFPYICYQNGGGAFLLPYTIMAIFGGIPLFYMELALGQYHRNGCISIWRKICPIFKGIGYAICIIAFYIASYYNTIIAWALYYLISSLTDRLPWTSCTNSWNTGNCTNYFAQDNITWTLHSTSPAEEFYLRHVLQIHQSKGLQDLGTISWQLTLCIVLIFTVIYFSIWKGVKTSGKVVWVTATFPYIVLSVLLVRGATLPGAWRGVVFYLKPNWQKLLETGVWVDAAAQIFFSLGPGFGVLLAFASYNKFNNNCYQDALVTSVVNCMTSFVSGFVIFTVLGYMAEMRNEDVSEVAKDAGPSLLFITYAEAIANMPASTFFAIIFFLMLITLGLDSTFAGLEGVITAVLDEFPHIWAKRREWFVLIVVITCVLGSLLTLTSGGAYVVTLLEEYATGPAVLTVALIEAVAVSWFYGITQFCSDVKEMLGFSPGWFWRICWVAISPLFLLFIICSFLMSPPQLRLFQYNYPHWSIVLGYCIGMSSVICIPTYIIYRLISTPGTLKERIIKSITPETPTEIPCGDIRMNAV
Sequence of Norepinephrine transporter (Rattus norvegicus) (Q9WTR4 as listed by the source): as the sequence (Q9WTR4 whole entry) above
Sequence of D(1A) dopamine receptor (Rattus norvegicus) (P18901 whole entry): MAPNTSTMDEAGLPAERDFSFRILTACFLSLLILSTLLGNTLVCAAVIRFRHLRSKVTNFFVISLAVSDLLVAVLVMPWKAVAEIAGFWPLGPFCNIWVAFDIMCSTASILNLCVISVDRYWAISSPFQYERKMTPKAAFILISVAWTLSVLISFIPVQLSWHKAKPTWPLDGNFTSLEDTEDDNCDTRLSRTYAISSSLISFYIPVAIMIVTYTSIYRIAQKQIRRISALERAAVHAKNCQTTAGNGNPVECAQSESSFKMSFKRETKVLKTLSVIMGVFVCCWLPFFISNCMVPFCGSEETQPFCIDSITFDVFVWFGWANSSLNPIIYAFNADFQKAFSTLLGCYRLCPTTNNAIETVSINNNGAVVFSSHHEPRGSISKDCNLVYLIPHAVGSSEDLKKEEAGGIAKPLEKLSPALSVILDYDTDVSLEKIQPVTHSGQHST
Sequence of D(2) dopamine receptor (Rattus norvegicus) (P61169 whole entry): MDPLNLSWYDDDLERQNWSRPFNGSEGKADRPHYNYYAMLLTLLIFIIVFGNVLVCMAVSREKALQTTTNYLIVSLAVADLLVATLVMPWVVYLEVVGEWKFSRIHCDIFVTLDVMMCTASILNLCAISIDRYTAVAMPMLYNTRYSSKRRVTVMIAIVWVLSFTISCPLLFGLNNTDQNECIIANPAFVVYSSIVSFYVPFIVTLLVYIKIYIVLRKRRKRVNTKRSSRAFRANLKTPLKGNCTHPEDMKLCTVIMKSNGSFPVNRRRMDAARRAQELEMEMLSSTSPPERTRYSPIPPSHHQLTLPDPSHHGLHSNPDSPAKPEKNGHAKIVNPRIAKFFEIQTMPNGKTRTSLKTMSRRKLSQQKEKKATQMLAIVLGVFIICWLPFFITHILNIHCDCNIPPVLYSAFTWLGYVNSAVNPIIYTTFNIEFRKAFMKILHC
Sequence of D(1A) dopamine receptor (P18901 whole entry): as the sequence (P18901 whole entry) above
Sequence of D(2) dopamine receptor (P61169 whole entry): as the sequence (P61169 whole entry) above

## FC(F)(F)c1cccc([C@@H]2CN3CCC[C@@H]3c3ccccc32)c1 (stereo in doubt; 37b)
[1]
  Ki: 0.213 µM
[2]
  Ki: 0.0543 µM
D(2) dopamine receptor
  Ki: 2.22 µM
[3]
  Ki: 0.602 µM
Mus musculus [4]
  ED50: 0.78 mg/kg
Mus musculus [5]
  ED50: 0.58 mg/kg
[6]
  Ki: 0.00095 µM

## C[C@@]12CCCN1C[C@@H](c1ccccc1)c1ccccc12
Mus musculus [7]
  ED50: inactive
Mus musculus [8]
  behavior: Overt convulsant
[9]
  inhibition: 2%
Mus musculus [10]
  ED50: inactive
Rattus norvegicus
  Inhibition: 25%
[11]
  inhibition: 23%

## Br.COc1ccc2c(c1)[C@@H]1CCCN1C[C@H]2c1ccccc1
[2]
  Ki: 0.0389 µM
Mus musculus [12]
  behavior: Significant depressant
[13]
  inhibition: 21%
Mus musculus [4]
  ED50: ~40 mg/kg
Mus musculus [5]
  ED50: 8 mg/kg
[6]
  Ki: 0.0209 µM

## COc1ccc2c(c1)CN(C)CC2c1ccc(Cl)c(Cl)c1 (stereo not drawn) [DICLOFENSINE]
[14]
  inhibition: 27%
[2]
  Ki: 0.0109 µM
[15]
  inhibition: 38%
[16]
  inhibition: 33%
[17]
  inhibition: -6%
[3]
  Ki: 0.037 µM
[6]
  Ki: 0.0088 µM

## Br.Oc1ccc([C@@H]2CN3CCC[C@@H]3c3ccccc32)cc1O
[14]
  inhibition: 5%
[1]
  Ki: 0.675 µM
[2]
  Ki: 0.0101 µM
D(1A) dopamine receptor
  Ki: > 1 µM
Mus musculus [18]
  behavior: Stimulant
[19]
  inhibition: 26%
Mus musculus [4]
  ED50: 0.19 mg/kg
[20]
  inhibition: 0%
Mus musculus [5]
  ED50: 0.11 mg/kg
[6]
  Ki: 0.00081 µM

## Fc1ccc([C@@H]2CN3CCC[C@@H]3c3ccccc32)cc1
[15]
  inhibition: 56%
Mus musculus [21]
  behavior: Partial stimulant
Mus musculus [4]
  ED50: ~0.2 mg/kg
Mus musculus [5]
  ED50: ~0.2 mg/kg
[6]
  Ki: 0.0014 µM

## Br.Clc1ccccc1[C@@H]1CN2CCC[C@@H]2c2ccccc21 (stereo in doubt; (+)-24b)
[22]
  Ki: 9.2 µM
[1]
  Ki: 0.15 µM
[2]
  Ki: 0.0175 µM

## Br.CC(=O)Nc1ccc([C@@H]2CN3CCC[C@@H]3c3ccccc32)cc1
Mus musculus [12]
  behavior: Significant depressant
Mus musculus [4]
  ED50: 0.037 mg/kg
Mus musculus [5]
  ED50: 0.042 mg/kg

## Br.C[C@@]1(c2ccccc2)CN2CCC[C@H]2c2ccccc21
Mus musculus [21]
  behavior: Weak
[9]
  inhibition: 19%
Rattus norvegicus
  Inhibition: 50%
Mus musculus [4]
  ED50: 22.5 mg/kg
Mus musculus [5]
  ED50: 16.2 mg/kg
[11]
  inhibition: 14%
